ChEMBL document CHEMBL2057141, “Imidazolopiperazines: lead optimization of the second-generation antimalarial agents” (J Med Chem, 2012)
Each block holds one compound with its values, some of them ahead of it.

Tests used:
[1] = test system: Plasmodium falciparum; assay: Antimalarial activity against Plasmodium falciparum 3D7 after 72 hrs by SYBR green fluorescence assay; assay type: functional, organism-based; conditions: 3D7, 72 h
In short: (§1)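 P. falciparum grown in O+ erythrocytes, screened in medium without human serum plus 0.5% Albumax II. Twelve-point half-log dilutions up to 10 μM final. 0.3% parasitemia, 2.5% hematocrit; 72 h at 37 °C under low-oxygen gas. Lysis buffer with SYBR Green added, 24 h at 25 °C, fluorescence read at 485/530 nm.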

[2] = test system: Plasmodium falciparum; assay: Antimalarial activity against Plasmodium falciparum W2 after 72 hrs by SYBR green fluorescence assay; assay type: functional, organism-based; conditions: W2, 72 h; in short: as §1
[3] = Permeability of the compound by PAMPA; assay type: ADME
In short: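 PAMPA in 96-well filter plates. Permeated compound quantified by UV absorbance at 260–290 nm. Reported as percentage absorbed.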

[4] = test system: Mus musculus; assay: AUC (0 to 24 hrs) in Balb/c mouse at 5 mg/kg, iv; assay type: ADME, organism-based, Plasma; parameters: time < 24 hr, dose 5 mg/kg, route intravenous; conditions: in vivo
In short: (§2)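 Male Balb/c mice (n = 3 per group). Compound as a 2.5 mg/mL solution in PEG300/D5W 3:1, filtered. Given by lateral tail vein at 5 mg/kg (2 mL/kg) or orally at 20 mg/kg (8 mL/kg). Six serial 50 μL retro-orbital blood samples to 24 h, heparinized plasma. Plasma extracted with acetonitrile:methanol 3:1 with internal standard, LC-MS/MS. Noncompartmental analysis; F = AUCpo×dose_iv/AUCiv×dose_po.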

[5] = test system: Mus musculus; assay: AUC (0 to 24 hrs) in Balb/c mouse at 20 mg/kg, po; assay type: ADME, organism-based, Plasma; parameters: time < 24 hr, dose 20 mg/kg, route oral; conditions: in vivo; in short: as §2
[6] = test system: Plasmodium berghei; assay: Antimalarial activity against Plasmodium berghei ANKA expressing GFP infected in po dosed NMRI mouse assessed as reduction of parasite level in blood administered 24 hrs post infection measured after 72 hrs post infection by flow cytometry; assay type: functional
[7] = Metabolic stability in mouse liver microsomes assessed as hepatic extraction ratio by LC/MS/MS analysis in presence of CYP; assay type: ADME, Microsome
In short: (§3)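 Liver microsomes (human, mouse, rat). Compound depletion followed by LC/MS/MS. Loss of parent used to derive in vitro half-life and hepatic extraction ratio.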

[8] = Metabolic stability in rat liver microsomes assessed as hepatic extraction ratio by LC/MS/MS analysis in presence of CYP; assay type: ADME, Microsome; in short: as §3
[9] = Metabolic stability in human liver microsomes assessed as hepatic extraction ratio by LC/MS/MS analysis in presence of CYP; assay type: ADME, Microsome; in short: as §3
[10] = target: Voltage-gated inwardly rectifying potassium channel KCNH2 (Homo sapiens, UniProt Q12809); assay: Inhibition of human ERG channel expressed in CHO cells by patch clamp assay; assay type: cell-based
[11] = Apparent permeability across apical to basolateral side in human Caco2 cells by LC/MS analysis; assay type: ADME, cell-based; conditions: Caco-2
In short: (§4)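 Caco-2 monolayers in 96-well format. Compound measured in apical and basolateral chambers by LC/MS, giving Papp in the A–B and B–A directions. Values reported in cm/s × 10⁶.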

[12] = Apparent permeability across basolateral to apical side in human Caco2 cells by LC/MS analysis; assay type: ADME, cell-based; conditions: Caco-2; in short: as §4
[13] = Volume of distribution in Balb/c mouse at 5 mg/kg, iv; assay type: ADME, organism-based; parameters: dose 5 mg/kg, route intravenous; conditions: in vivo; in short: as §2
[14] = Clearance in Balb/c mouse plasma at 5 mg/kg, iv; assay type: ADME, organism-based; parameters: dose 5 mg/kg, route intravenous; in short: as §2
[15] = Half life in Balb/c mouse at 5 mg/kg, iv; assay type: ADME, organism-based; parameters: dose 5 mg/kg, route intravenous; conditions: in vivo; in short: as §2
[16] = Cmax in Balb/c mouse at 20 mg/kg, po; assay type: ADME, organism-based; parameters: dose 20 mg/kg, route oral; conditions: in vivo; in short: as §2
[17] = Tmax in Balb/c mouse at 20 mg/kg, po; assay type: ADME, organism-based; parameters: dose 20 mg/kg, route oral; conditions: in vivo; in short: as §2
[18] = Half life in Balb/c mouse at 20 mg/kg, po; assay type: ADME, organism-based; parameters: dose 20 mg/kg, route oral; conditions: in vivo; in short: as §2
[19] = test system: Mus musculus; assay: Oral bioavailability in Balb/c mouse at 20 mg/kg; assay type: ADME, organism-based; conditions: in vivo; in short: as §2
[20] = test system: Plasmodium berghei; assay: Antimalarial activity against Plasmodium berghei ANKA expressing GFP infected in NMRI mouse assessed as reduction of parasite level in blood at 30 mg/kg, po administered 24 hrs post infection measured after 72 hrs post infection by flow cytometry; assay type: functional; parameters: scale not given: the % may be the effect or the level left
In short: (§5)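 Female NMRI mice (20–22 g, n=3) are infected i.v. with 2×10^7 P. berghei GFP ANKA-infected erythrocytes. Oral compound in 75% PEG300/25% D5W is given at 10 mL/kg, once at 24 h or daily at 24/48/72 h post-infection. Parasitemia is read by flow cytometry at 72 h (single dose) or 96 h (triple dose). Activity is % reduction of mean parasitemia versus untreated controls.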

[21] = test system: Plasmodium berghei; assay: Antimalarial activity against Plasmodium berghei ANKA expressing GFP infected in NMRI mouse assessed as reduction of parasite level in blood at 100 mg/kg, po administered 24 hrs post infection measured after 72 hrs post infection by flow cytometry; assay type: functional; parameters: scale not given: the % may be the effect or the level left; in short: as §5
[22] = test system: Plasmodium berghei; assay: Antimalarial activity against Plasmodium berghei ANKA expressing GFP infected in NMRI mouse assessed as reduction of parasite level in blood at 30 mg/kg, po administered 24 hrs post infection qd for 3 days measured after 96 hrs post infection by flow cytometry; assay type: functional; parameters: scale not given: the % may be the effect or the level left; in short: as §5
[23] = test system: Plasmodium berghei; assay: Antimalarial activity against Plasmodium berghei ANKA expressing GFP infected in NMRI mouse assessed as increase of mouse survival at 30 mg/kg, po administered 24 hrs post infection (reference value: 6 to 7 days); assay type: functional
[24] = test system: Plasmodium berghei; assay: Antimalarial activity against Plasmodium berghei ANKA expressing GFP infected in NMRI mouse assessed as increase of mouse survival at 100 mg/kg, po administered 24 hrs post infection (reference value: 6 to 7 days); assay type: functional
[25] = test system: Plasmodium berghei; assay: Antimalarial activity against Plasmodium berghei ANKA expressing GFP infected in NMRI mouse assessed as increase of mouse survival at 30 mg/kg, po administered 24 hrs post infection qd for 3 days (reference value: 6 to 7 days); assay type: functional
[26] = AUC (0 to 5 hrs) in Wistar rat at 10 mg/kg, po; assay type: ADME, organism-based; parameters: dose 10 mg/kg, route oral; conditions: plasma
[27] = Cmax in Wistar rat at 10 mg/kg, po; assay type: ADME, organism-based; parameters: dose 10 mg/kg, route oral; conditions: Wistar, in vivo
In short: (§6)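 Rat snapshot PK: two Wistar rats dosed orally at 10 mg/kg, formulated at 2.5 mg/mL in 75% PEG300/25% D5W. Blood (100 μL) taken at 0.5, 1, 3 and 5 h post dose. Plasma pooled by sampling time, then analysed by LC-MS/MS.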

[28] = test system: Rattus norvegicus; assay: Dose normalized AUC (0 to 5 hrs) in Wistar rat at 10 mg/kg, po; assay type: ADME, organism-based; parameters: dose 10 mg/kg, route oral; conditions: in vivo; in short: as §6

Chain of Voltage-gated inwardly rectifying potassium channel KCNH2 (Q12809 whole entry): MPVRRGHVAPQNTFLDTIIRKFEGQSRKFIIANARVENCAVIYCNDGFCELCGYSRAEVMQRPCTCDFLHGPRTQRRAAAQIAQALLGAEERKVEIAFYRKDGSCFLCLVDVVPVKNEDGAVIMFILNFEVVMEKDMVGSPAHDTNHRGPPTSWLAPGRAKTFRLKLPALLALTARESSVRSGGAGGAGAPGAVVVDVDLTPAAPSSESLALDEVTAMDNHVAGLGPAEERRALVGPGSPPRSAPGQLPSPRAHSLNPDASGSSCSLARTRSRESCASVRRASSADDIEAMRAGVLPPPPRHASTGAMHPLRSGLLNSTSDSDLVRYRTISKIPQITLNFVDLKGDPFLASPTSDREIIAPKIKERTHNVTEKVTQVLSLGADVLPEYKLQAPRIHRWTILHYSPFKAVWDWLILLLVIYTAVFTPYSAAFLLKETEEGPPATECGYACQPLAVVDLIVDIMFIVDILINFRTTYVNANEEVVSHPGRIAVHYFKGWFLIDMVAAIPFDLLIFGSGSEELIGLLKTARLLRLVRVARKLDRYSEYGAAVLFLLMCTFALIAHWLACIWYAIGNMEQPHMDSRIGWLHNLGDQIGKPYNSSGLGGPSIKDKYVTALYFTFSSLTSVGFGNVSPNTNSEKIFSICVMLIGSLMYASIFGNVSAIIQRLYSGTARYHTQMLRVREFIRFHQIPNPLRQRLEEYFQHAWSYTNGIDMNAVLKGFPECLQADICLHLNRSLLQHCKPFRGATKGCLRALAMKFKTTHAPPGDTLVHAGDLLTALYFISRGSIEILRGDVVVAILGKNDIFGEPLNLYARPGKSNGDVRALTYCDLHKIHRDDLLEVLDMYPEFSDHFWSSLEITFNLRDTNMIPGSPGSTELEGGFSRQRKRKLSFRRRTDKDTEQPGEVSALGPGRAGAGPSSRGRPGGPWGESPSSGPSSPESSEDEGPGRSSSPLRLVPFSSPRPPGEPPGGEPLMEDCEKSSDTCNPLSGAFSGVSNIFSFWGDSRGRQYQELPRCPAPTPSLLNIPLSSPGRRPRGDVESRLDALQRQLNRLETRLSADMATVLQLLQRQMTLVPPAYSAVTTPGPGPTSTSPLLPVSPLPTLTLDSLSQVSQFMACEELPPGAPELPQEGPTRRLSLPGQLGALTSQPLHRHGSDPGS

EC50 [1]: 20 nM | EC50 [2]: 25 nM | permeability [3]: 81% | AUC [4]: 3.442 µM·h | AUC [5]: 17.894 µM·h
Compound: CC(C)(N)C(=O)N1CCn2c(nc(-c3ccc(F)cc3)c2Nc2ccc(F)cc2)C1

Compound: CC(C)(N)C(=O)N1CCn2c(nc(-c3ccc(F)cc3)c2Nc2ccc(F)c(F)c2)C1
ED99 [6]: 26.5 mg/kg

EC50 [1]: 24 nM | EC50 [2]: 23 nM | permeability [3]: 52% | AUC [4]: 1.072 µM·h | AUC [5]: 0.965 µM·h
Compound: NCC(=O)N1CCn2c(nc(-c3ccc(F)cc3)c2Nc2ccc(F)cc2)C1

Compound: CC1(C)c2nc(-c3ccc(F)cc3)c(Nc3ccc(F)c(F)c3)n2CCN1C(=O)CN
EC50 [1]: 4 nM | EC50 [2]: 5 nM | hepatic extraction ratio [7]: 0.46 | hepatic extraction ratio [8]: 0.69 | hepatic extraction ratio [9]: 0.53 | IC50 [10]: > 30000 nM | permeability [3]: 51.5% | Papp A→B [11]: 0.61 ×10⁻⁶ cm/s | Papp B→A [12]: 1.3 ×10⁻⁶ cm/s | Vd [13]: 7.5 L/kg | clearance [14]: 27.5 mL/min/kg | half-life [15]: 5.5 h | AUC [4]: 7.062 µM·h | Cmax [16]: 1720 nM | Tmax [17]: 3 h | half-life [18]: 5.21 h | AUC [5]: 21.058 µM·h | F [19]: 75% | Activity [20]: 99% | Activity [21]: 99.1% | Activity [22]: 99.7% | Survival [23]: 15 days | Survival [24]: 16.7 days | Survival [25]: 17 days | AUC(0-t) at 4 h [26]: 0.367 µM·h | Cmax [27]: 96.7 nM | AUC/dose [28]: 0.95 min.ug/ml/(mg/kg)

EC50 [1]: 4 nM | EC50 [2]: 4 nM
Compound: NCC(=O)N1CCn2c(nc(-c3ccc(F)cc3)c2Nc2ccc(F)c(Cl)c2)C1

EC50 [1]: 29 nM | EC50 [2]: 24 nM
Compound: C[C@H]1c2nc(-c3ccc(F)cc3)c(Nc3ccc(F)c(Cl)c3)n2CCN1C(=O)CN

EC50 [1]: 31 nM | EC50 [2]: 29 nM
Compound: C[C@@H]1c2nc(-c3ccc(F)cc3)c(Nc3ccc(F)c(Cl)c3)n2CCN1C(=O)CN

EC50 [1]: 343 nM | EC50 [2]: 470 nM
Compound: CC(C)[C@H]1c2nc(-c3ccc(F)cc3)c(Nc3ccc(F)c(Cl)c3)n2CCN1C(=O)CN

EC50 [1]: 168 nM | EC50 [2]: 202 nM
Compound: CC(C)[C@@H]1c2nc(-c3ccc(F)cc3)c(Nc3ccc(F)c(Cl)c3)n2CCN1C(=O)CN

EC50 [1]: 27 nM | EC50 [2]: 24 nM
Compound: CC1(C)c2nc(-c3ccc(F)cc3)c(Nc3ccc(F)c(Cl)c3)n2CCN1C(=O)CN

EC50 [1]: 8 nM | EC50 [2]: 6 nM
Compound: Cc1ccc(Nc2c(-c3ccc(F)cc3)nc3n2CCN(C(=O)CN)C3(C)C)cc1
